ChEMBL document CHEMBL1126583, “Potent quinoxaline-spaced phosphono alpha-amino acids of the AP-6 type as competitive NMDA antagonists: synthesis and biological evaluation” (J Med Chem, 1993)

Assays:
Glutamate NMDA receptor [1] = experiment: Tested for binding affinity against NMDA receptor, from rat synaptic membrane, using [3H]-CPP as the radioligand.
Procedure, shortened: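 Rat whole-brain crude synaptic membranes, Triton X-100 treated and frozen at -70 °C; 0.2–0.5 mg protein incubated 15 min at 23 °C with 8 nM [3H]CPP in 50 mM Tris HCl pH 7.6. Nonspecific binding defined with 1.0 mM NMDA. Bound ligand separated by centrifugation and counted by scintillation. Triplicates, 5–10 concentrations; IC50 with 95% confidence limits.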

Glutamate NMDA receptor [2] = experiment: Tested for binding affinity against NMDA receptor, from rat synaptic membrane, using [3H]TCP as the radioligand.
Procedure, shortened: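 Stimulated binding assay on rat whole-brain synaptic membranes in 5.0 mM Tris HCl pH 7.4. […] 100 μM MK-801 defines nonspecific binding. Filtration through PEI-soaked glass-fiber filters, then scintillation counting. Triplicates, 5–10 concentrations; IC50 with 95% confidence limits.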

Glutamate NMDA receptor [3] = experiment: Tested for binding affinity against NMDA receptor, from rat synaptic membrane, using [3H]glycine as the radioligand.
Procedure, shortened: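 Rat whole-brain synaptic membranes washed and resuspended in 50 mM Tris citrate. Separation by centrifugation, then scintillation counting.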

Row | SMILES | IC50 (Glutamate NMDA receptor [1]) [nM] | IC50 (Glutamate NMDA receptor [2]) [nM] | IC50 (Glutamate NMDA receptor [3]) [nM]
1 | NC(Cc1nc2ccccc2nc1CP(=O)(O)O)C(=O)O (single isomer, unassigned; (+)) | > 1000 | – | –
2 | NC(Cc1nc2ccccc2nc1CP(=O)(O)O)C(=O)O (stereo in doubt; 9) | 29.3 | 21000 | –
3 | NC(Cc1nc2cc(F)c(F)cc2nc1CP(=O)(O)O)C(=O)O (configuration not stated) | 166 | – | –
4 | CCOC(=O)C(N)Cc1nc2ccccc2nc1CP(=O)(O)O (configuration not stated) | > 1000 | – | –
5 | NC(Cc1nc2ccc(Cl)cc2nc1CP(=O)(O)O)C(=O)O (configuration not stated) | 38 | 13900 | 1800
6 | NC(Cc1cc2nccnc2cc1CP(=O)(O)O)C(=O)O (configuration not stated) | > 1000 | – | –
7 | NC(Cc1nc2c(Cl)ccc(Cl)c2nc1CP(=O)(O)O)C(=O)O (configuration not stated) | 245 | – | –
8 | NC(CCCCCP(=O)(O)O)C(=O)O (configuration not stated) [AP-7] | – | 302000 | –
9 | NC(Cc1nc2cc(Cl)ccc2nc1CP(=O)(O)O)C(=O)O (configuration not stated) | 24 | 8600 | > 100000
10 | O=C(O)[C@@H]1C[C@H](CP(=O)(O)O)CCN1 [SELFOTEL] | 28 | 22400 | > 100000
11 | NC(Cc1nc2cc(Cl)c(Cl)cc2nc1CP(=O)(O)O)C(=O)O (configuration not stated) | 3.4 | 11700 | 610
12 | NC(Cc1nc2cc3ccccc3cc2nc1CP(=O)(O)O)C(=O)O (configuration not stated) | 6.5 | 5600 | –
13 | NC(Cc1nc2ccccc2nc1CCP(=O)(O)O)C(=O)O (configuration not stated) | > 1000 | – | –
14 | COc1cc2nc(CC(N)C(=O)O)c(CP(=O)(O)O)nc2cc1OC (configuration not stated) | 832 | – | –
15 | O=C(O)C1CN(CCCP(=O)(O)O)CCN1 (configuration not stated) | 113 | – | > 100000
16 | Cc1cc2nc(CC(N)C(=O)O)c(CP(=O)(O)O)nc2cc1C (configuration not stated) | 22.3 | 16400 | –
17 | NC(Cc1nc2ccccc2nc1/C=C/P(=O)(O)O)C(=O)O (configuration not stated) | > 1000 | – | –
18 | NC(Cc1nc2ccccc2nc1CP(=O)(O)O)C(=O)O (stereo in doubt; 7) | 119 | 28000 | 4700
